High-throughput results deposited in PubChem BioAssay by several laboratories.
JNK3 blocker: JNK3 kinase activity inhibitors, primary screen, biochemical, human, purified enzyme | 60,000 tested, 0.61% active | HTS | inhibition, % at 8 µM; in the data active = inhibition above about 17%;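 also: 0% = DMSO and 100% = reference inhibitor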
SF1 activator: activators of human SF-1, primary screen, cell-based, CHO-K1, Gal4-SF-1 LBD, luciferase luminescence; Steroidogenic factor 1 (Homo sapiens), Q13285; CHO-K1 Gal4-SF-1 LBD luciferase reporter; % increase over DMSO SF-1-specific signal; activation, % at 10 µM; 65,000 tested, 1.9% active;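 active = activation above the mean activation of all tested compounds plus 3 SD, cut at about 50% in these data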
Target sequence (Q13285 whole entry, looked up, the tested form may be a part): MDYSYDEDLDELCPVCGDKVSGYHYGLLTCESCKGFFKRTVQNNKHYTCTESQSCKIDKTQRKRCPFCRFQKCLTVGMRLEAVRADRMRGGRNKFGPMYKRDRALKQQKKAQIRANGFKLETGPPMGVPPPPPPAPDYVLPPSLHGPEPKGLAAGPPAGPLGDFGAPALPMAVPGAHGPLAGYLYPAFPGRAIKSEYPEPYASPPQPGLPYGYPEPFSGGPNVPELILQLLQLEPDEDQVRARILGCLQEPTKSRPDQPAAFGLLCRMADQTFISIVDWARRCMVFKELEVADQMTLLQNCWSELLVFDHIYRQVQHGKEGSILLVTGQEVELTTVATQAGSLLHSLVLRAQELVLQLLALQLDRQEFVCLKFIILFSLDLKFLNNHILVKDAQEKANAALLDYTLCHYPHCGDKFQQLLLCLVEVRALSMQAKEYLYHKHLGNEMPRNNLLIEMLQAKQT
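Test system: transient Gal4-SF-1 LBD reporter, CHO-K1; Amount: 4,000 CHO-K1 cells per well; Doses: 10 µM only; Timing: compound exposure 20 h at 37 °C; Signal: luciferase light emission; Read-out basis: percent activation relative to DMSO median and mock-transfected background; Control set: DMSO negative control and −SF1 background wells; Replicates: one test per compound.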
HEK293 NFkB inh: inhibitors of PMA/ionomycin-induced NF-kB reporter, primary screen, antigen receptor NF-kB inhibitor project, cell-based, HEK-293 luciferase reporter, luminescence. HEK-293 NF-kB luciferase reporter. inhibition, % at 3 µM. 62,000 tested, 0.21% active. AID 465, 2006;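 active = inhibition above the mean of all tested compounds plus 3 SD, cut at about 40% in these data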;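 also: 0% = stimulated DMSO wells and 100% = 10 µM reference inhibitor 5653914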
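System – HEK-293 cells with stable firefly luciferase reporter driven by four HIV NF-kB elements · Doses – one dose, 3 µM · Schedule – 1 h compound pre-incubation, 16 h PMA/ionomycin at 37 °C · Technique – luminescence from luciferase substrate reagent · Measure – percent inhibition normalized per plate to DMSO and reference-inhibitor controls · Replicates – tested once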
D1 allo mod: D1 CRE-luciferase signal change, two-sided – cell-based, HEK293 D1, dopamine EC30, D1 allosteric modulator project, primary screen; B-score at 10 µM; dopamine EC30 potentiation; actives deviate in either direction; D(1A) dopamine receptor (Homo sapiens), P21728; 58,000 tested, 5.9% active;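 active = luminescence count or its row- and column-corrected plate score outside the 99.7% band of the plate's sample wells, on either side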
RORa activator: activators of orphan receptor RORA, primary screen, cell-based, luminescence. Nuclear receptor ROR-alpha (Homo sapiens), P35398. CHO-K1 Gal4-RORA LBD luciferase reporter; percent increase over mock-subtracted basal signal. activation, % at 10 µM. 65,000 tested, 1.5% active. AID 560, 2006;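 active = activation above the mean of all tested compounds plus 3 SD, cut at about 49% in these data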;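 also: 0% = DMSO-treated RORA cells and 100% = added signal equal to DMSO minus mock-transfected cells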
D1 PAM confirm: D1 receptor positive allosteric modulators, retest, confirmation, cell-based, HEK293 D1, CRE-luciferase, duplicate | shares compounds with D1 allo mod | dopamine EC30 potentiation; hits give high values | luminescence at 10 µM | 2,200 tested, 88% active;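 active = luminescence in either of two replicates above the same-plate mean plus 3 SD of the low-dose dopamine control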
D1 no dopamine: D1 receptor agonism without dopamine, confirmation, mechanism study for D1 allosteric modulator project, cell-based, HEK293 D1, CRE-luciferase, secondary assay 1; AID 646, 2007; luminescence at 10 µM; 1,900 tested, 0.8% active; shares compounds with D1 allo mod; luminescence, no dopamine; hits give high values; in the data active = luminescence above about 3900
Isoprot counter: counter-screen for D1 modulators: isoproterenol response in HEK293 cells | HEK293 D1 CRE-luciferase, isoproterenol EC30 counter-screen | 2,200 tested, 63% active | calls only at 10 µM | shares compounds with D1 allo mod | AID 647;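 active = luminescence in either replicate above plate mean of wells with a partly effective reference agonist dose plus 3 SD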;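 also: isoproterenol raises cAMP through native beta-adrenoceptor Gs so signal bypasses D1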
The depositor's hits bear a star; i = inactive; . = no result given; + = active, no number. Rows were chosen to be rich in hits. Some 7.9% of all compounds tested hit in one or more screens of this group.

SMILES | JNK3 blocker | SF1 activator | HEK293 NFkB inh | D1 allo mod | RORa activator | D1 PAM confirm | D1 no dopamine | Isoprot counter
CC(=O)Nc1nc(CC(C)C)cc2c1c(=O)oc1ccccc12 | -1.1 | 6.3 | 11.5 | 3.09 | -12.9 | . | . | .
Cc1ccc2cc(CNC(C)C)c(=O)[nH]c2c1 | 2.3 | -1.7 | . | . | -11.0 | . | . | .
Cc1cc(F)ccc1S(=O)(=O)Nc1c(C)n(C)n(-c2ccccc2)c1=O | -1.6 | 11.0 | 7.7 | 4.98* | 6.7 | 5280 | 1740 | i
N#Cc1c(-c2ccccc2Cl)cc(C2CC2)nc1N | 0.1 | -15.9 | . | 14.8* | -9.1 | 20296* | 1408 | +
COC(=O)c1sc2ccccc2c1C(=O)OC | 0.9 | 1.6 | 8.0 | 10.3* | -6.3 | 9140* | 1712 | i
Cc1ccccc1Oc1ccc(Oc2ccccc2C)nn1 | -0.3 | 36.6 | -6.1 | -0.32 | 40.3 | . | . | .
Cn1c(SCc2ccon2)nc2ccccc2c1=O | 3.0 | -11.6 | 14.8 | 5.89* | -6.3 | 6248* | 1464 | i
Cc1ccc(S(=O)c2ccc(C)cc2)cc1 | 5.2 | -15.2 | 7.8 | -0.846 | -1.9 | . | . | .
CNC(=O)c1[nH]cnc1C(=O)Nc1cccc(OC)c1 | 17.9* | 12.2 | 5.3 | 4.49* | -8.2 | 10128* | 1656 | +
CCc1nnc(NC(=O)c2ccncc2)s1 | -0.4 | 16.4 | -8.3 | 2.75* | -2.0 | 4640 | 1208 | i
CC1CCN(c2nc3c(c(=O)[nH]c(=O)n3C)n2Cc2ccccc2)CC1 | 5.4 | 8.6 | 17.8 | 7.89* | -1.6 | 16032* | 1452 | +
CC1(C)Cc2ccccc2-c2nnc(SCC(=O)Nc3nc4ccccc4s3)n21 | 4.2 | -13.2 | -5.2 | 0.196 | -4.1 | . | . | .
COc1ccc(C2CC(=O)c3cnc(NC(=O)c4ccccc4)nc3C2)c(OC)c1 (stereo not given) | -4.7 | 7.7 | -4.7 | 0.895 | 18.3 | . | . | .
O=c1c2ccccc2nc(SCc2cn3ccsc3n2)n1-c1ccccc1 | 11.5 | -1.0 | 12.0 | . | -16.9 | . | . | .
O=C(NCCS(=O)CCNC(=O)C(F)(F)F)C(F)(F)F | -1.6 | -10.8 | 4.3 | -0.272 | 13.4 | . | . | .
Cc1nc2ccccc2c2nc3ccccc3n12 | . | . | . | 2.03 | . | . | . | .
COc1ccc(C2Nc3ccccc3C(=O)N2O)cc1OC (stereo not given) | -3.3 | 3.8 | -1.2 | . | 16.9 | . | . | .
CC(C)OCCCn1c(-c2ccco2)nc2nc3ccccc3nc21 | -3.8 | -5.7 | 1.8 | 0.776 | -6.5 | . | . | .
COC(=O)c1sc2ccccc2c1NC(=O)c1cccs1 | 0.9 | -3.0 | 10.6 | 18.8* | -13.6 | 20828* | 1756 | +
O=C1OCc2cc(NC(=O)C3CCCO3)ccc21 (stereo not given) | -4.4 | -11.9 | 22.2 | -0.663 | 11.7 | . | . | .
CC(C)Nc1nc(NC(C)C)nc(N(C)C(N)=O)n1 | 6.5 | 18.1 | 5.8 | 7.72* | -1.6 | 17056* | 1584 | +
COc1ccc(N/C=C2/CCCCC2=O)cc1 | -2.7 | 19.8 | -16.0 | 2.84* | 25.8 | 4708 | 1400 | i
CCCCc1cc2c(c(NC(C)=O)n1)c(=O)oc1ccccc12 | 0.7 | -12.5 | 8.5 | 15.3* | -14.1 | 14552* | 1312 | +
CCOc1ccc(-c2nnc(-c3ccco3)o2)cc1OCC | -0.8 | 41.6 | 5.8 | 15.4* | 21.6 | 17272* | 1612 | +
COc1ccc(-c2ccc(=O)[nH]n2)cc1 | . | 14.7 | 21.2 | 8.21* | -11.1 | 10236* | 1400 | +
SMILES | JNK3 blocker | SF1 activator | HEK293 NFkB inh | D1 allo mod | RORa activator | D1 PAM confirm | D1 no dopamine | Isoprot counter
O=C1CC(c2ccccc2)Sc2ccccc2N1 (stereo not given) | -1.3 | -8.6 | 26.9 | 26.3* | -5.2 | 18012* | 1352 | +
CCOC(=O)N1CCN(C(=O)C2CCCN(c3nc4ccc(OCC)cc4s3)C2)CC1 (stereo not given) | -1.5 | -11.7 | -1.2 | -0.111 | 33.7 | . | . | .
O=C(CSc1oc(-c2ccco2)nc1S(=O)(=O)c1ccccc1)NCC1CCCO1 (stereo not given) | -2.5 | -8.7 | 16.9 | -1.32 | -19.7 | . | . | .
O=C(c1cc(Cl)cc(Cl)c1)N1CCOCC1 | -4.4 | -8.8 | 11.4 | -0.268 | -6.4 | . | . | .
COc1ccc(-c2noc(CCN3C(=O)c4ccccc4C3=O)n2)cc1OC | 1.3 | 1.9 | 11.6 | 2.61* | 12.4 | 17536* | 1456 | i
Clc1ccc(Br)cc1-c1nc(-c2ccncc2)no1 | 8.7 | 44.0 | -6.7 | 1.37 | 16.3 | . | . | .
COc1cc(NC(=O)CCCC(=O)OCC(F)(F)C(F)F)nc(OC)n1 | 4.0 | 6.0 | 6.6 | 0.839 | -22.9 | . | . | .
Cc1ccc(Cn2c(-n3nc(C)cc3C)nc3c2c(=O)[nH]c(=O)n3C)cc1 | -6.0 | -6.3 | 8.8 | 3.54* | 4.9 | 9484* | 1480 | i
C=CCSc1ncccc1C(=O)NCc1ccccc1 | -3.1 | -23.6 | 11.5 | 24.9* | -17.5 | 20632* | 1692 | +
O=C(Cn1ncn2c(cc3ccccc32)c1=O)NCc1ccco1 | -3.5 | 8.6 | 12.8 | -0.285 | -9.4 | . | . | .
CCCCCCn1c(N(CC)CC)nc2c1c(=O)[nH]c(=O)n2C | 5.0 | -20.5 | 19.3 | 1.91 | 8.4 | . | . | .
COCCCn1c(SCC(=O)Nc2ccc(C(C)=O)cc2)nc2ccccc2c1=O | 4.2 | 18.9 | 2.5 | 0.117 | 37.5 | . | . | .
Clc1ccc(N2CCN(c3ncnc4c3oc3ccccc34)CC2)cc1 | 5.8 | 2.2 | 8.3 | -0.245 | 3.2 | . | . | .
CCCCc1cc2c(c(NC(=O)CC)n1)c(=O)oc1ccccc12 | 3.3 | -0.6 | 3.8 | 6.6* | -10.2 | 23508* | 1676 | +
CCNc1nc(CC)nc2c1oc1ccccc12 | . | 8.4 | 10.0 | . | 6.0 | . | . | .
